Data taken from paper PMC11318567 (Computational and Structural Biotechnology Journal, 2024).
Entries after “also recorded” stand apart in the source; their conditions may differ.

Assays:
human topo IIβ = human topo IIβ (Homo sapiens, UniProt Q02880); experiment: Human topo IIβ-mediated decatenation assay; assay type: biochemical
human topo IIα [1] = molecular target: T1, human topo IIα (Homo sapiens, UniProt P11388); experiment: Human topoisomerase IIα-mediated relaxation assay; assay type: biochemical
T1 sequence (P11388 whole entry): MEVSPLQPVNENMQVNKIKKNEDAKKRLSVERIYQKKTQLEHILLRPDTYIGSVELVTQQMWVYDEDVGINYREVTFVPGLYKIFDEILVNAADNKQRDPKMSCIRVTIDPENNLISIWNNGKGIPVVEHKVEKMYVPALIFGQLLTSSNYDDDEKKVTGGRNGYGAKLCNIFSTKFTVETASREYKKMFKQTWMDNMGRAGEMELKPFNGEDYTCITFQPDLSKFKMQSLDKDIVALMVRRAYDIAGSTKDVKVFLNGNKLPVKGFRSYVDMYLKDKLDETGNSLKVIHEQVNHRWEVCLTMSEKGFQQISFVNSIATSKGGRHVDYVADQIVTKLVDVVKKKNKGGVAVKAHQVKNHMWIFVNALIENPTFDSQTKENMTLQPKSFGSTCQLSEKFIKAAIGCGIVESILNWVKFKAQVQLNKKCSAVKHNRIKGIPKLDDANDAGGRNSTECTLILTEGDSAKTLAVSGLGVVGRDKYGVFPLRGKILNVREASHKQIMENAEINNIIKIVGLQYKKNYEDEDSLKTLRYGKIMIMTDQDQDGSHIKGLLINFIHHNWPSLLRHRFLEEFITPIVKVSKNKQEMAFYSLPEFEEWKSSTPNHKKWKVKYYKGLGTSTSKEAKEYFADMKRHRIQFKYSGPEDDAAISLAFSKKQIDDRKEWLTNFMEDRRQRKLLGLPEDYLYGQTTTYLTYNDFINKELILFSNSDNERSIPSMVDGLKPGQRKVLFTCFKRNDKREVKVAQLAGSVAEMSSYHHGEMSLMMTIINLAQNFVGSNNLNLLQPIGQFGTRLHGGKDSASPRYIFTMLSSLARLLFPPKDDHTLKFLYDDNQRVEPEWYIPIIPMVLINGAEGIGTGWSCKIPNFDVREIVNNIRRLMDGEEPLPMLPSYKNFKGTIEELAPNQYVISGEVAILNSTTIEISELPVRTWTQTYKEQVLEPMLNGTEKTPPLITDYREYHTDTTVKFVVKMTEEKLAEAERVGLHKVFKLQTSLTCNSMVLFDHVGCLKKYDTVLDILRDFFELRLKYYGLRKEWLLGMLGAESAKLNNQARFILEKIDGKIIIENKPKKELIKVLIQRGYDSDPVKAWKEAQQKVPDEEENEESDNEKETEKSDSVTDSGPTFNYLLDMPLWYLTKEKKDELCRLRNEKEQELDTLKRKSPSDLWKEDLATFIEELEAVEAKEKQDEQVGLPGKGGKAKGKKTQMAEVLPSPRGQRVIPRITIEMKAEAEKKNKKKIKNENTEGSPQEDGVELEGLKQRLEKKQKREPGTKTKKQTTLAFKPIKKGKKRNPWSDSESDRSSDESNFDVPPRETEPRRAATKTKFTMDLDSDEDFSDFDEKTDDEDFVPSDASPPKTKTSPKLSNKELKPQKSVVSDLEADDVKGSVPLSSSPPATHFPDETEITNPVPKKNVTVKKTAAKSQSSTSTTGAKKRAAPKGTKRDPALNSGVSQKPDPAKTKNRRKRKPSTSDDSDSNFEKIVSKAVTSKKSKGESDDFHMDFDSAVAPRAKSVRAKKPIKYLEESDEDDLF

human topo IIα [2] = molecular target: T1, human topo IIα; experiment: Human topoisomerase IIα-mediated cleavage assay; assay type: biochemical; details: 7.8-125 μM
wheatgerm topo I = experiment: Wheatgerm topo I unwinding assay; assay type: biochemical, wheat germ; details: 7.8, 15.6, 31.25, 125 μM
Method in brief: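 Wheat germ topo I plasmid unwinding run in duplicate at 7.8, 15.6, 31.25 and 125 µM test compound, with the intercalator m-AMSA as positive control.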

[3] = molecular target: ATPase domain of topo IIα (Homo sapiens, UniProt P11388); experiment: 1H STD NMR experiments; assay type: binding; details: protein:ligand ratio 1:100
Chain of ATPase domain of topo IIα (P11388 1-453 limits assumed): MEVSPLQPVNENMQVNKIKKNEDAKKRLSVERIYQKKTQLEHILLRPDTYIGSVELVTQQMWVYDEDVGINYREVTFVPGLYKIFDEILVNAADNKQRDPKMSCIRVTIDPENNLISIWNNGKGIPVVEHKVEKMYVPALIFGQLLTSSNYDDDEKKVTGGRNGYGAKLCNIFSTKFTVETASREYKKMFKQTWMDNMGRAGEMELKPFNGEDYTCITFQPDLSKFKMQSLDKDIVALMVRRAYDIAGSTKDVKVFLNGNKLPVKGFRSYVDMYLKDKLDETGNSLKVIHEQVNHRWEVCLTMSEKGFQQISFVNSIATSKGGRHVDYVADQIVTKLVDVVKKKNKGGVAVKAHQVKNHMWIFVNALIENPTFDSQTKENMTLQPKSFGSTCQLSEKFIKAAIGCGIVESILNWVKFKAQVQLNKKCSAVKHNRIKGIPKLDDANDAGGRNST
Method in brief: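 Runs were at 600 MHz, 25 °C, with a 100 ms T₁ρ filter. On-resonance saturation was at −0.727 ppm and off-resonance at 30 ppm. Saturation was 0.5 or 1 s depending on compound, with relaxation delay 4 or 1.5 s. Epitope maps come from STD amplification factors.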

[4] = tested on: NCI-60 human cancer cell lines; experiment: NCI-60 screening, whole panel; assay type: cell-based; details: 10 µM
human topo IIα [5] = molecular target: T1, human topo IIα; experiment: Human topo IIα-mediated decatenation assay; assay type: biochemical; details: for IC50, topo IIα-mediated decatenation assay: average of two replicates
human topo IIα [6] = molecular target: T1, human topo IIα; experiment: Human topo IIα competitive cleavage assay; assay type: biochemical; details: in the presence of 50 μM etoposide
human topo II = human topo II (Homo sapiens, UniProt P11388); experiment: Competitive ATPase assay; assay type: biochemical; details: IC50 versus ATP concentration
Chain of human topo II (P11388 whole entry): as the sequence (P11388 whole entry) above
Method in brief: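 NADH-coupled ATPase (pyruvate kinase/lactate dehydrogenase, phosphoenolpyruvate) with human topo II at 14 nM final and linear pBR322. Buffer was 20 mM Tris-HCl, 5 mM Mg acetate, 125 mM K acetate, 2 mM DTT, pH 7.9. Compound in DMSO went in before enzyme, then a 10–15 min OD340 pre-run. ATP was added at varying concentrations and OD340 followed for up to 30 min at 37 °C, in duplicate. Hydrolysis rates vs ATP gave IC50 at each ATP level.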

[7] = Solubility as observed during preparation for assays; assay type: physicochemical
U251 = experiment: NCI-60 screening; assay type: cell-based; details: Homo sapiens, U-251, read-out: inhibition of cell growth
SK-MEL-5 = experiment: NCI-60 screening; assay type: cell-based; details: Homo sapiens, SK-MEL-5, read-out: inhibition of cell growth

Chain of human topo IIβ (Q02880 whole entry): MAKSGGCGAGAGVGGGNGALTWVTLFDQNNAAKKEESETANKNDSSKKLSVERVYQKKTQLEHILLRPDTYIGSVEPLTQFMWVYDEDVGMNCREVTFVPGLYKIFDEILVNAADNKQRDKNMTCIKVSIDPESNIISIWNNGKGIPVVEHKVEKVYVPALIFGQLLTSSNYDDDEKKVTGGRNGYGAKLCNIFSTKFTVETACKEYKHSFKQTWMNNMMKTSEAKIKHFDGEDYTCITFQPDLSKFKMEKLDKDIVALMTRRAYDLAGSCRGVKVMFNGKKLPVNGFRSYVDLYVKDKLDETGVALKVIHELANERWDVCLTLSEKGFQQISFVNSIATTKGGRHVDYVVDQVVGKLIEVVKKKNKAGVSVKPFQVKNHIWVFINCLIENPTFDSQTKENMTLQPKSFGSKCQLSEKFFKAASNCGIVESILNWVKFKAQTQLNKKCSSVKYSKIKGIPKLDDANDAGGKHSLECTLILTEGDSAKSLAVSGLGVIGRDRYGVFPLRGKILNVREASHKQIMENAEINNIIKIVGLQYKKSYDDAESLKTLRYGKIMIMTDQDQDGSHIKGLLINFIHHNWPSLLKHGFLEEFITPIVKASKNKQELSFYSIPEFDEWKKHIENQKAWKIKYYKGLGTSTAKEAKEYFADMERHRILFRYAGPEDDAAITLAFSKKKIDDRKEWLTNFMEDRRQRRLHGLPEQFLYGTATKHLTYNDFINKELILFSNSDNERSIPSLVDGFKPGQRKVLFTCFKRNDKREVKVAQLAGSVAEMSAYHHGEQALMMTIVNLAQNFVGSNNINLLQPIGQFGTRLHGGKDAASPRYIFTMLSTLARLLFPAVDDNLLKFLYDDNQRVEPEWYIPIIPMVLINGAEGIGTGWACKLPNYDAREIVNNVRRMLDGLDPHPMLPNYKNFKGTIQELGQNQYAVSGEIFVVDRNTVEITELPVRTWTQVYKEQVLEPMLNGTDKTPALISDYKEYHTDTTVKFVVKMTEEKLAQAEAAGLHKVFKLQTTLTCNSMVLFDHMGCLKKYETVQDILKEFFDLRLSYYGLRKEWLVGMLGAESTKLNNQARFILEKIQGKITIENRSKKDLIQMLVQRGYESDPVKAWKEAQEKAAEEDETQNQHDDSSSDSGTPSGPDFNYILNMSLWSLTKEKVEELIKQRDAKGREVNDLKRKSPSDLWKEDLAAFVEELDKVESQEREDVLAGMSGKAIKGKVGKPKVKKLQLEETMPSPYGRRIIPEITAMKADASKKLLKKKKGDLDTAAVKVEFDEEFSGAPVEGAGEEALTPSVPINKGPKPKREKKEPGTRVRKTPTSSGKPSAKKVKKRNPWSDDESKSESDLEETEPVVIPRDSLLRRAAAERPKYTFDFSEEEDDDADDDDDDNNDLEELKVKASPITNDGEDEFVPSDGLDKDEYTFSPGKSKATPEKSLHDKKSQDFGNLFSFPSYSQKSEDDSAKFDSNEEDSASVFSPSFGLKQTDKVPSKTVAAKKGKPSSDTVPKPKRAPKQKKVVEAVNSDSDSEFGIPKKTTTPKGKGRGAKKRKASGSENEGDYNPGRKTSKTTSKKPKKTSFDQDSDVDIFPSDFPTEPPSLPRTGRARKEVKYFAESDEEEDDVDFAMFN

Row | IC50 (human topo IIβ) [µM] | IC50 (human topo IIα [1]) [µM] | interaction with the ATPase domain of topo IIα by STD NMR (in words) [3] | SMILES | linear plasmid in the cleavage assay (in words) (human topo IIα [2]) | unwinding / intercalation (in words) (wheatgerm topo I) | cytotoxic activity in NCI-60 (in words) [4] | solubility (in words) [7] | further results
1 | 10.6 ± 28.8 | – | confirmed the interaction | O=c1nc(SCc2cc(F)cc(C(F)(F)F)c2)nc(SCc2ccc3nc(Cl)ccc3c2)[nH]1 [Compound 30, 6-(((2-Chloroquinolin-6-yl)methyl)thio)−4-((3-fluoro-5-(trifluoromethyl)benzyl)thio)−1,3,5-triazin-2(1H)-one] | only a very weak increase in the linear plasmid at the highest concentration of 125 μM | inhibitors rather than intercalators | – | more soluble compared to the previous series; also recorded: more soluble compared to the benzyl-substituted analogues | IC50 (human topo IIα [5]): 12 ± 4.8 µM; linear product in the competitive cleavage assay (in words) (human topo IIα [6]): decreased the amount of linear product of the etoposide-topo IIα complex; mode of inhibition with respect to ATP (in words) (human topo II): ATP-competitive inhibition
2 | – | – | – | CC(C)c1ccc(CSc2nc(SCc3ccc4sccc4c3)[nH]c(=O)n2)cc1 [Compound 26, 6-((Benzo[b]thiophen-5-ylmethyl)thio)−4-((4-isopropylbenzyl)thio)−1,3,5-triazin-2(1H)-one] | – | – | much lower compared to 24 and 25 | – | –
3 | – | – | – | O=c1nc(SCc2ccc(C(F)(F)F)cc2)nc(SCc2ccc3sccc3c2)[nH]1 [Compound 25, 6-((Benzo[b]thiophen-5-ylmethyl)thio)−4-((4-(trifluoromethyl)benzyl)thio)−1,3,5-triazin-2(1H)-one] | – | – | more diverse and potent cytotoxic effects | – | inhibition at 10 µM (U251): 80%; inhibition at 10 µM (SK-MEL-5): 89.5%
4 | – | – | – | O=c1nc(SCc2cc(F)cc(C(F)(F)F)c2)nc(SCc2cccc(C(F)(F)F)c2)[nH]1 [Compound 34, 4-((3-Fluoro-5-(trifluoromethyl)benzyl)thio)− 6-((3-(trifluoromethyl)benzyl)thio)− 1,3,5-triazin-2(1 H)-one] | – | – | did not exhibit cytotoxic activity | less soluble | –
5 | – | – | confirmed the interaction | O=c1nc(SCc2cc(F)cc(C(F)(F)F)c2)nc(SCc2ccc3nc(OCCN4CCOCC4)ccc3c2)[nH]1 [Compound 31, 4-((3-Fluoro-5-(trifluoromethyl)benzyl)thio)−6-(((2-(2-morpholinoethoxy)quinolin-6-yl)methyl)thio)−1,3,5-triazin-2(1H)-one] | no linear plasmid up to the measured concentration of 125 μM | – | – | more soluble compared to the previous series | IC50 (human topo IIα [5]): 18.5 ± 5.9 µM
6 | – | – | – | COc1cc(NS(C)(=O)=O)ccc1Nc1c2ccccc2nc2ccccc12 [mAMSA, reference compound] | – | showed intercalator-mediated effects at all 4 concentrations | – | – | –
7 | – | – | – | COc1cc([C@@H]2c3cc4c(cc3[C@@H](O[C@@H]3O[C@@H]5CO[C@@H](C)O[C@H]5[C@H](O)[C@H]3O)[C@H]3COC(=O)[C@H]23)OCO4)cc(OC)c1O [Etoposide, etoposide, reference compound] | – | showed no signs of unfolding | – | – | –
8 | – | 7.7 ± 8.5 | – | O=c1nc(SCc2ccc(C(F)(F)F)cc2)nc(SCc2csc3ccc(Cl)cc23)[nH]1 [Compound 33, 6-(((5-Chlorobenzo[b]thiophen-3-yl)methyl)thio)−4-((4-(trifluoromethyl)benzyl)thio)−1,3,5-triazin-2(1H)-one] | – | – | – | – | IC50, topo IIα-mediated decatenation assay (human topo IIα [5]): single-digit micromolar range
9 | 8.3 ± 2.5 | 8.7 ± 7.3 | – | O=c1nc(SCc2cc(F)cc(C(F)(F)F)c2)nc(SCc2csc3ccc(Cl)cc23)[nH]1 [Compound 32, 6-(((5-Chlorobenzo[b]thiophen-3-yl)methyl)thio)−4-((3-fluoro-5-(trifluoromethyl)benzyl)thio)−1,3,5-triazin-2(1H)-one] | higher even at lower concentrations | – | – | – | IC50, topo IIα-mediated decatenation assay (human topo IIα [5]): single-digit micromolar range

Row | SMILES | IC50 (human topo IIβ) [µM] | IC50 (human topo IIα [1]) [µM] | interaction with the ATPase domain of topo IIα by STD NMR (in words) [3] | linear plasmid in the cleavage assay (in words) (human topo IIα [2]) | unwinding / intercalation (in words) (wheatgerm topo I) | cytotoxic activity in NCI-60 (in words) [4] | solubility (in words) [7] | further results
10 | Cc1nc(CSc2nc(SCc3ccc(C(C)C)cc3)nc(=O)[nH]2)cs1 [Compound 37, 4-((4-Isopropylbenzyl)thio)−6-(((2-methylthiazol-4-yl)methyl)thio)−1,3,5-triazin-2(1H)-one] | 16 ± 39 | 108 ± 3.8 | confirmed its interaction with the ATPase domain | only a very weak increase in the linear plasmid at the highest concentration of 125 μM | inhibitors rather than intercalators | did not exhibit cytotoxic activity | – | –
